Measured values taken from ChEMBL document CHEMBL1152173, “Synthesis and in vitro evaluation of the antifungal activities of dihydropyrimidinones” (2008).
Values after ≈ are worked out from the molar mass of the structure shown. Active and inactive are the calls of the source. The rule behind the calls is not given here.

Legend:
[1] = test system: Trichoderma hamatum; assay: Antifungal activity against Trichoderma hamatum assessed as radial growth at 7% after 24 hrs by poison food technique of Flack; assay type: functional, organism-based
Procedure, shortened: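 Poisoned-food method: acetone stock mixed into molten sterilized potato dextrose agar to final 0.5, 1, 3, 5 or 7%, poured into 90 mm plates. Plates were inoculated with a 9 mm mycelial disc from a 4-day-old pure culture and incubated at 25 ± 1 °C. Colony diameter (mm) was read every 24 h; mean of three replicates.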

[2] = test system: Trichoderma hamatum; assay: Antifungal activity against Trichoderma hamatum assessed as radial growth at 0.5% after 24 hrs by poison food technique of Flack relative to control; assay type: functional
[3] = test system: Aspergillus niger; assay: Antifungal activity against Aspergillus niger assessed as radial growth at 5% after 72 hrs by poison food technique of Flack relative to control; assay type: functional
[4] = test system: Aspergillus niger; assay: Antifungal activity against Aspergillus niger assessed as radial growth at 0.5% after 48 hrs by poison food technique of Flack relative to control; assay type: functional
[5] = test system: Trichoderma koningii; assay: Antifungal activity against Trichoderma koningii assessed as radial growth at 5% after 48 hrs by poison food technique of Flack relative to control; assay type: functional
Procedure, shortened: (§1)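 Acetone stock added to molten sterilized PDA to final 0.5–7%, plated in 90 mm dishes with compound-free plates as control. Each plate was inoculated with a 9 mm disc from a 4-day-old culture, incubated at 25 ± 1 °C, and colony diameter measured at 24 h intervals. % inhibition = (control − treatment)/control × 100; three replicates averaged.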

[6] = test system: Trichoderma hamatum; assay: Antifungal activity against Trichoderma hamatum assessed as radial growth at 0.5% after 48 hrs by poison food technique of Flack relative to control; assay type: functional
[7] = test system: Aspergillus niger; assay: Antifungal activity against Aspergillus niger assessed as radial growth at 1% after 24 hrs by poison food technique of Flack relative to control; assay type: functional
[8] = test system: Aspergillus niger; assay: Antifungal activity against Aspergillus niger assessed as radial growth at 7% after 48 hrs by poison food technique of Flack relative to control; assay type: functional
[9] = test system: Aspergillus niger; assay: Antifungal activity against Aspergillus niger assessed as radial growth at 1% after 72 hrs by poison food technique of Flack relative to control; assay type: functional
[10] = test system: Aspergillus niger; assay: Antifungal activity against Aspergillus niger assessed as radial growth at 3% after 48 hrs by poison food technique of Flack relative to control; assay type: functional
[11] = test system: Trichoderma koningii; assay: Antifungal activity against Trichoderma koningii assessed as radial growth at 5% after 24 hrs by poison food technique of Flack relative to control; assay type: functional; procedure, shortened: as §1
[12] = test system: Trichoderma hamatum; assay: Antifungal activity against Trichoderma hamatum assessed as radial growth at 1% after 72 hrs by poison food technique of Flack relative to control; assay type: functional
[13] = test system: Aspergillus niger; assay: Antifungal activity against Aspergillus niger assessed as radial growth at 5% after 24 hrs by poison food technique of Flack relative to control; assay type: functional
[14] = test system: Trichoderma koningii; assay: Antifungal activity against Trichoderma koningii assessed as radial growth at 1% after 48 hrs by poison food technique of Flack relative to control; assay type: functional; procedure, shortened: as §1
[15] = test system: Aspergillus niger; assay: Antifungal activity against Aspergillus niger; assay type: functional
[16] = test system: Trichoderma hamatum; assay: Antifungal activity against Trichoderma hamatum; assay type: functional
[17] = test system: Aspergillus niger; assay: Antifungal activity against Aspergillus niger assessed as radial growth at 0.5% after 24 hrs by poison food technique of Flack relative to control; assay type: functional
[18] = test system: Trichoderma hamatum; assay: Antifungal activity against Trichoderma hamatum assessed as radial growth at 5% after 24 hrs by poison food technique of Flack relative to control; assay type: functional; procedure, shortened: as §1
[19] = test system: Trichoderma hamatum; assay: Antifungal activity against Trichoderma hamatum assessed as radial growth at 7% after 72 hrs by poison food technique of Flack relative to control; assay type: functional; procedure, shortened: as §1
[20] = test system: Trichoderma hamatum; assay: Antifungal activity against Trichoderma hamatum assessed as radial growth at 7% after 24 hrs by poison food technique of Flack relative to control; assay type: functional; procedure, shortened: as §1
[21] = test system: Trichoderma hamatum; assay: Antifungal activity against Trichoderma hamatum assessed as radial growth at 3% after 72 hrs by poison food technique of Flack relative to control; assay type: functional
[22] = test system: Aspergillus niger; assay: Antifungal activity against Aspergillus niger assessed as radial growth at 7% after 24 hrs by poison food technique of Flack relative to control; assay type: functional
[23] = test system: Aspergillus niger; assay: Antifungal activity against Aspergillus niger assessed as radial growth at 0.5% after 72 hrs by poison food technique of Flack relative to control; assay type: functional
[24] = test system: Aspergillus niger; assay: Antifungal activity against Aspergillus niger assessed as radial growth at 3% after 24 hrs by poison food technique of Flack relative to control; assay type: functional
[25] = test system: Trichoderma koningii; assay: Antifungal activity against Trichoderma koningii assessed as radial growth at 7% after 48 hrs by poison food technique of Flack relative to control; assay type: functional; procedure, shortened: as §1
[26] = test system: Trichoderma koningii; assay: Antifungal activity against Trichoderma koningii assessed as radial growth at 1% after 24 hrs by poison food technique of Flack relative to control; assay type: functional; procedure, shortened: as §1
[27] = test system: Trichoderma hamatum; assay: Antifungal activity against Trichoderma hamatum assessed as radial growth at 3% after 24 hrs by poison food technique of Flack relative to control; assay type: functional
[28] = test system: Aspergillus niger; assay: Antifungal activity against Aspergillus niger assessed as radial growth at 1% after 48 hrs by poison food technique of Flack relative to control; assay type: functional
[29] = test system: Aspergillus niger; assay: Antifungal activity against Aspergillus niger assessed as radial growth at 7% after 72 hrs by poison food technique of Flack relative to control; assay type: functional
[30] = test system: Trichoderma hamatum; assay: Antifungal activity against Trichoderma hamatum assessed as radial growth at 5% after 72 hrs by poison food technique of Flack relative to control; assay type: functional; procedure, shortened: as §1
[31] = test system: Trichoderma koningii; assay: Antifungal activity against Trichoderma koningii assessed as radial growth at 3% after 48 hrs by poison food technique of Flack relative to control; assay type: functional; procedure, shortened: as §1
[32] = test system: Trichoderma hamatum; assay: Antifungal activity against Trichoderma hamatum assessed as radial growth at 1% after 48 hrs by poison food technique of Flack relative to control; assay type: functional
[33] = test system: Trichoderma hamatum; assay: Antifungal activity against Trichoderma hamatum assessed as radial growth at 0.5% after 72 hrs by poison food technique of Flack relative to control; assay type: functional
[34] = test system: Trichoderma hamatum; assay: Antifungal activity against Trichoderma hamatum assessed as radial growth at 7% after 48 hrs by poison food technique of Flack relative to control; assay type: functional; procedure, shortened: as §1
[35] = test system: Trichoderma hamatum; assay: Antifungal activity against Trichoderma hamatum assessed as radial growth at 5% after 48 hrs by poison food technique of Flack relative to control; assay type: functional; procedure, shortened: as §1
[36] = test system: Aspergillus niger; assay: Antifungal activity against Aspergillus niger assessed as radial growth at 3% after 72 hrs by poison food technique of Flack relative to control; assay type: functional
[37] = test system: Trichoderma hamatum; assay: Antifungal activity against Trichoderma hamatum assessed as radial growth at 3% after 48 hrs by poison food technique of Flack relative to control; assay type: functional
[38] = test system: Trichoderma koningii; assay: Antifungal activity against Trichoderma koningii assessed as radial growth at 3% after 72 hrs by poison food technique of Flack relative to control; assay type: functional; procedure, shortened: as §1
[39] = test system: Trichoderma koningii; assay: Antifungal activity against Trichoderma koningii; assay type: functional
[40] = test system: Trichoderma koningii; assay: Antifungal activity against Trichoderma koningii assessed as radial growth at 0.5% after 48 hrs by poison food technique of Flack relative to control; assay type: functional; procedure, shortened: as §1
[41] = test system: Trichoderma koningii; assay: Antifungal activity against Trichoderma koningii assessed as radial growth at 0.5% after 72 hrs by poison food technique of Flack relative to control; assay type: functional; procedure, shortened: as §1
[42] = test system: Trichoderma koningii; assay: Antifungal activity against Trichoderma koningii assessed as radial growth at 3% after 24 hrs by poison food technique of Flack relative to control; assay type: functional; procedure, shortened: as §1
[43] = test system: Trichoderma koningii; assay: Antifungal activity against Trichoderma koningii assessed as radial growth at 7% after 24 hrs by poison food technique of Flack relative to control; assay type: functional; procedure, shortened: as §1
[44] = test system: Trichoderma koningii; assay: Antifungal activity against Trichoderma koningii assessed as radial growth at 7% after 72 hrs by poison food technique of Flack relative to control; assay type: functional; procedure, shortened: as §1
[45] = test system: Trichoderma koningii; assay: Antifungal activity against Trichoderma koningii assessed as radial growth at 1% after 72 hrs by poison food technique of Flack relative to control; assay type: functional; procedure, shortened: as §1

## CCOC(=O)C1=C(C)NC(=O)NC1c1ccc(N(C)C)cc1 (stereo not given)
[1]
  Activity: Active
[2]
  inhibition (INH): 0%
[3]
  inhibition (INH): 88.42%
[4]
  inhibition (INH): 41.66%
[5]
  inhibition (INH): 87.09%
[6]
  inhibition (INH): 0%
[7]
  inhibition (INH): 42.85%
[8]
  inhibition (INH): 100%
[9]
  inhibition (INH): 46.4%
[10]
  inhibition (INH): 75%
[11]
  inhibition (INH): 100%
[12]
  inhibition (INH): 0%
[13]
  inhibition (INH): 100%
[14]
  inhibition (INH): 48.38%
[15]
  MIC: 0.35 µg/mL (≈ 1.15 µM)
[16]
  MIC: 0.025 µg/mL (≈ 0.0824 µM)
[17]
  inhibition (INH): 38.28%
[18]
  inhibition (INH): 84.2%
[19]
  inhibition (INH): 93.82%
[20]
  inhibition (INH): 100%
[21]
  inhibition (INH): 73.04%
[22]
  inhibition (INH): 100%
[23]
  inhibition (INH): 35.69%
[24]
  inhibition (INH): 100%
[25]
  inhibition (INH): 87.09%
[26]
  inhibition (INH): 9.36%
[27]
  inhibition (INH): 77.38%
[28]
  inhibition (INH): 47.25%
[29]
  inhibition (INH): 100%
[30]
  inhibition (INH): 86.83%
[31]
  inhibition (INH): 64.51%
[32]
  inhibition (INH): 0%
[33]
  inhibition (INH): 0%
[34]
  inhibition (INH): 96.38%
[35]
  inhibition (INH): 93.38%
[36]
  inhibition (INH): 74.11%
[37]
  inhibition (INH): 75.31%
[38]
  inhibition (INH): 59.58%
[39]
  MIC: 0.025 µg/mL (≈ 0.0824 µM)
[40]
  inhibition (INH): 9.67%
[41]
  inhibition (INH): 45.53%
[42]
  inhibition (INH): 84%
[43]
  inhibition (INH): 100%
[44]
  inhibition (INH): 80%
[45]
  inhibition (INH): 48.29%

## CCOC(=O)C1=C(C)NC(=S)NC1c1ccccc1O (stereo not given)
[1]
  Activity: Active
[2]
  inhibition (INH): 26.41%
[3]
  inhibition (INH): 31.92%
[4]
  inhibition (INH): 0%
[5]
  inhibition (INH): 91.4%
[6]
  inhibition (INH): 6.18%
[7]
  inhibition (INH): 20.12%
[8]
  inhibition (INH): 61.83%
[9]
  inhibition (INH): 0%
[10]
  inhibition (INH): 38.16%
[11]
  inhibition (INH): 100%
[12]
  inhibition (INH): 38.22%
[13]
  inhibition (INH): 62.46%
[14]
  inhibition (INH): 0%
[15]
  MIC: 0.025 µg/mL (≈ 0.0855 µM)
[16]
  MIC: 0.025 µg/mL (≈ 0.0855 µM)
[17]
  inhibition (INH): 0%
[18]
  inhibition (INH): 100%
[19]
  inhibition (INH): 98.35%
[20]
  inhibition (INH): 100%
[21]
  inhibition (INH): 76.44%
[22]
  inhibition (INH): 62.46%
[23]
  inhibition (INH): 0%
[24]
  inhibition (INH): 54.95%
[25]
  inhibition (INH): 93.75%
[26]
  inhibition (INH): 12.35%
[27]
  inhibition (INH): 81.13%
[28]
  inhibition (INH): 0%
[29]
  inhibition (INH): 36.14%
[30]
  inhibition (INH): 97.52%
[31]
  inhibition (INH): 4.18%
[32]
  inhibition (INH): 51.46%
[33]
  inhibition (INH): 0%
[34]
  inhibition (INH): 100%
[35]
  inhibition (INH): 100%
[36]
  inhibition (INH): 23.37%
[37]
  inhibition (INH): 80.94%
[38]
  inhibition (INH): 32.71%
[39]
  MIC: 0.025 µg/mL (≈ 0.0855 µM)
[40]
  inhibition (INH): 0%
[41]
  inhibition (INH): 0%
[42]
  inhibition (INH): 50.39%
[43]
  inhibition (INH): 100%
[44]
  inhibition (INH): 91.05%
[45]
  inhibition (INH): 14.37%
